Compound activity: PubChem, Sanford-Burnham Center for Chemical Genomics
bIAP activator: intestinal alkaline phosphatase (bovine) activation | purified bovine IAP, CDP-star luminescence, 30 min; hits give high values; fold of DMSO-control signal, blank-subtracted | activation factor at 20 µM | hit rate 0.17% among 200,000 | AID 1016;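 active = activation factor of 2 or more at 20 µM, a signal rise over negative controls twice the positive control's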
hIAP act: increases human intestinal alkaline phosphatase activity. hit rate 0.16% among 330,000. activation factor at 10 µM. purified human IAP, CDP-Star luminescence, 30 min; hits give high values; 1 = vehicle-only enzyme, 0 = enzyme-free background. P09923;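 active = activation factor of the enzyme at least 2-fold when tested at 20 µM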
Target sequence (P09923 whole entry, looked up): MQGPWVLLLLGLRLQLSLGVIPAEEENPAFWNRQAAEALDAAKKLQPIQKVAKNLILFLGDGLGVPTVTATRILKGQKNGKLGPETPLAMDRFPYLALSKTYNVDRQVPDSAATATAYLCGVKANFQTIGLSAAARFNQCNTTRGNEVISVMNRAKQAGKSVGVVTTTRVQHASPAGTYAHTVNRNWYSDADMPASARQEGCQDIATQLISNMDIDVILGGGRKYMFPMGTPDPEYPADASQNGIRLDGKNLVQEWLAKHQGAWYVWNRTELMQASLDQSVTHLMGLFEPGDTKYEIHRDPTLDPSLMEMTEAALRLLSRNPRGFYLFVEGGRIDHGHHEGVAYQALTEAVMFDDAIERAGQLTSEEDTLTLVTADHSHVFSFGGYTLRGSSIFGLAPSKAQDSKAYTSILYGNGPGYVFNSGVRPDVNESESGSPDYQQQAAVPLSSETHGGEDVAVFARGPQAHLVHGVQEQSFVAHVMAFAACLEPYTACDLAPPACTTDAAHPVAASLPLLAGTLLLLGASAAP
bIAP inh: blocks bovine intestinal alkaline phosphatase activity; purified bovine IAP, CDP-star luminescence, 30 min; AID 1019; 190,000 tested, under 10 active; inhibition, % at 20 µM;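 active = over 50% inhibition of intestinal alkaline phosphatase at 20 µM in the single-dose screen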
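Assay system: bovine IAP enzyme; medium: DEA buffer 100 mM, pH 9.8, with MgCl2 1.0 mM, ZnCl2 0.02 mM; doses: 20 µM single dose; incubation: enzyme reaction for 30 min at room temperature; detection: CDP-star luminescence signal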
hIAP block: blocks human intestinal alkaline phosphatase. AID 2544. purified IAP, CDP-Star luminescence, 30 min. inhibition, % at 10 µM. hit rate 0.12% among 330,000. P09923;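 active = inhibition reaching a set limit with compound at 10 µM in the primary screen, cut at about 35% in these data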;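 note: plate controls were DMSO wells with enzyme for no effect and no-enzyme buffer wells for full effect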
mIAP inh: blocks mouse intestinal alkaline phosphatase; hit rate 0.2% among 330,000; AID 2806; purified mouse IAP, CDP-Star luminescence, 30 min; inhibition, % at 10 µM;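 active = inhibition of at least 40% at 10 µM in the primary screen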;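 note: plate controls were DMSO with enzyme for no effect and no enzyme wells for full effect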
mIAP activ: mouse IAP activation | muIAP, CDP-Star luminescence, 30 min; hits give high values; 1 = vehicle-only enzyme signal, 0 = enzyme-free wells | activation factor at 10 µM | hit rate 0.24% among 330,000;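 active = activation factor of at least 2 at 20 µM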
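Assay system: mouse IAP enzyme; reagent: chemiluminescent substrate CDP-Star; dosing: test compounds delivered from DMSO solution; schedule: 30 min at room temperature; measured by: luminescence from enzymatic CDP-Star hydrolysis; controls: DMSO-only wells and no-enzyme negative control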
mIAP inh conf: mouse IAP inhibition confirmation; shares compounds with mIAP inh; purified mouse IAP, CDP-Star luminescence, 30 min; inhibition, % at 10 µM; hit rate 4.7% among 11,000; AID 434971;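 active = inhibition of at least 40% at 10 µM in either of the two replicates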;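 note: plate controls were DMSO wells with enzyme for no effect and buffer wells lacking enzyme for full effect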
* marks the source's active call; other numbers are inactive results; i = inactive; . = no result given. An excerpt weighted towards active compounds, which were near 0.77% of everything screened.

SMILES	bIAP activator	hIAP act	bIAP inh	hIAP block	mIAP inh	mIAP activ	mIAP inh conf
O=C(O)CNS(=O)(=O)c1ccc2c3c(cccc13)C(=O)N2	.	1.1	.	-9.9	47.6*	0.524	49.2*
Cc1ccc(S(=O)(=O)N2CCCCC2)cc1NC(=O)CNCc1ccco1	.	0.902	.	9.8	1.1	0.989	.
COc1cc(NC(=S)NCCC(c2ccccc2)c2ccccc2)cc(OC)c1	0.9	0.855	12.1	14.5	-412.8	5.13*	-227.5
CC(C)c1ccc(NC(=O)NC(C)c2ccc3c(c2)OCO3)cc1 (configuration not stated)	.	1.16	.	-15.5	-352.2	4.52*	-231.2
COc1ccc(NC(=O)COc2ccccc2)cc1NC(=O)c1ccco1	.	1.21	.	-21.2	1.5	0.985	.
Cc1onc(-c2ccccc2)c1CNC(=O)Nc1ccc(C(F)(F)F)cc1	.	1.23	.	-23.0	-306.3	4.06*	-99.1
O=C(NCc1ccco1)c1cc2c(s1)CSC2	1.1	0.95	-6.5	5.0	45.2*	0.548	45.4*
Fc1ccc(NC(=S)Nc2cccnc2)c(F)c1F	0.8	0.986	15.7	1.4	7.7	0.923	.
Fc1ccc2[nH]c3c(NCc4ccccc4)ncnc3c2c1	.	1.27	.	-27.1	-172.5	2.73*	-125.3
O=C(Nc1ccccc1)NC1CC2CCC(C1)N2Cc1nnnn1Cc1ccc2c(c1)OCO2 (configuration not stated)	1.8	1.17	-84.7	-17.1	-148.6	2.49*	-122.8
O=C(c1cc(COc2ccccc2)on1)N1CCCC(CN2CCOCC2)C1 (configuration not stated)	.	1.36	.	-36.1	8.3	0.917	.
Cc1cccc(NC(=O)c2cc(-c3cc(C)c(C)cc3O)n[nH]2)c1	.	1.78	.	-77.6	-1.6	1.02	.
CCOCCCN(C(=O)CCC(=O)Nc1cc(C)on1)C(C(=O)NC(C)(C)C)c1ccccc1Cl (configuration not stated)	.	1.15	.	-14.8	-2.0	1.02	.
O=C(CNS(=O)(=O)c1c(F)cccc1F)NC1CCCc2ccccc21 (configuration not stated)	.	0.963	.	3.7	-1.7	1.02	.
Cc1nc2c3ccccc3nc(NNC(=O)CCC(=O)N3CCN(c4ccc(F)cc4)CC3)n2n1	.	0.78	.	22.0	6.0	0.94	.
CC(=O)Nc1ccc(NC(=O)CC(C)n2ccnc2)cc1 (configuration not stated)	.	0.906	.	9.4	2.3	0.977	.
N=C1S/C(=C\c2ccco2)C(=O)N1c1ccc2c(c1)OCO2	1.1	0.95	-6.1	5.0	52.1*	0.479	77.5*
O=C(O)Cn1nnc(-c2cccs2)n1	1	0.958	-0.6	4.2	3.2	0.968	.
Cc1ccc(-c2nnc(N3CC(C)OC(C)C3)c3ccccc23)cc1 (configuration not stated)	1	1.02	-4.7	-2.2	6.5	0.935	.
COc1ccc2[nH]c(CN3CCC(CO)(CCOc4ccccc4)CC3)c(C)c2c1	1	1.09	4.3	-9.4	0.4	0.996	.
CNC(=O)Nc1cccc(C(F)(F)F)c1	0.9	0.936	5.9	6.4	9.3	0.907	.
NS(=O)(=O)c1cc(C(=O)NC2CCSc3ccccc32)ccc1Cl (configuration not stated)	.	0.906	.	9.4	71.5*	0.285	84.0*
O=C(c1cccs1)[C@@H]1[C@@H]2C(=O)N(Cc3ccc4c(c3)OCO4)C(=O)[C@@H]2C2c3ccccc3C=CN21 (some centres not stated)	0.9	0.988	6.7	1.2	46.1*	0.539	43.1*
O=C(O)c1ccccc1C(=O)Nc1ccc(Br)c(C(F)(F)F)c1	.	0.965	.	3.5	-8.7	1.09	.
CN(C)S(=O)(=O)c1cccc(NC(=O)COc2ccccc2C(=O)NCc2ccccc2)c1	.	1.11	.	-10.6	-25.7	1.26	.
SMILES	bIAP activator	hIAP act	bIAP inh	hIAP block	mIAP inh	mIAP activ	mIAP inh conf
NN1C(=O)/C(=C\c2ccco2)SC1=S	.	0.85	.	15.0	78.2*	0.218	86.5*
COc1ccccc1NC(=O)CCNS(=O)(=O)c1ccc2[nH]c(=O)oc2c1	.	1.21	.	-21.0	41.3*	0.587	73.5*
O=C(CCCN1C(=O)NC2(CCCC2)C1=O)NCc1ccccc1	.	0.94	.	6.0	4.7	0.953	.
Cc1c2cc(O)c(=O)cc-2oc2cc(O)c(O)cc12	0.4	0.746	.	25.4	73.0*	0.27	85.6*
COc1ccc(OC)c(NC(=O)CCNS(=O)(=O)c2ccc3[nH]c(=O)oc3c2)c1	.	0.767	.	23.3	47.2*	0.528	61.6*
Cc1ccc(C)c(NC(=O)C(C)N2C(=O)c3ccccc3C2=O)c1 (configuration not stated)	.	1.06	.	-5.9	-7.1	1.07	.
c1ccc(CC2=NCCN2)cc1	0.9	1.04	5.9	-4.5	-13.5	1.14	.
C[C@H](CO)N1C[C@H](C)[C@@H](CN(C)S(=O)(=O)c2ccccc2)Oc2ccc(NC(=O)NC3CCCCC3)cc2C1=O	.	0.985	.	1.5	-301.6	4.02*	-178.7
CC(=O)Oc1ccc(C(=O)NCc2ccco2)cc1	.	1.01	.	-1.2	-4.8	1.05	.
O=C(NCc1ccc2c(c1)OCO2)c1cc2c(s1)CSC2	0.9	0.852	12.6	14.8	44.9*	0.551	59.1*
O=C(O)c1cc(S(=O)(=O)Nc2ccc3oc(=O)sc3c2)ccc1O	0.9	1.05	8.3	-5.0	65.3*	0.347	72.1*
O=[N+]([O-])c1c(NCc2ccco2)ccc2nonc12	.	0.856	.	14.4	41.3*	0.587	51.1*
C#CCOCCOCCOCCNc1nc(N2CCN(C(=O)CCCCCCCCCCNC(=O)[C@@H](CCSC)n3cc(CCO)nn3)CC2)nc(N2CCN(C(=O)CCCCCCCCCCNC(=O)[C@@H]([C@H](C)O)n3cc(C)nn3)CC2)n1	.	1.22	.	-21.7	-55.3	1.55	.
Cc1ccc(Cl)cc1-n1c(SCC(=O)NCCC2=CCCCC2)nc2n[nH]c(C)c2c1=N	.	1.66	.	-65.8	2.4	0.976	.
O=C(/C=C/c1ccco1)NC(=S)NNC(=O)c1ccco1	0.9	1.48	5.7	-48.2	49.2*	0.508	54.3*
C#CCOCCOCCOCCNc1nc(N2CCN(C(=O)CCCCCCCCCCNC(=O)[C@H]([C@@H](C)CC)n3cc(CCCCN=C(N)N)nn3)CC2)nc(N2CCN(C(=O)CCCCCCCCCCNC(=O)[C@@H]([C@H](C)O)n3cc(C)nn3)CC2)n1	.	1.08	.	-8.1	-366.1	4.66*	i
COc1cccc(CNC(=O)CCNS(=O)(=O)c2ccc3[nH]c(=O)oc3c2)c1	.	1.07	.	-7.5	49.2*	0.508	76.9*
O=C(Nc1cccc(O)c1)c1cc(-c2ccccc2Cl)on1	.	1.2	.	-20.2	-3.3	1.03	.
C#CCOCCOCCOCCNc1nc(N2CCN(C(=O)CCCCCCCCCCNC(=O)[C@H]([C@@H](C)CC)n3cc(CCCCN=C(N)N)nn3)CC2)nc(N2CCN(C(=O)CCCCCCCCCCNC(=O)[C@H](CCCCN)n3cc(C)nn3)CC2)n1	.	1.08	.	-8.1	-178.4	2.78*	i
Cc1cc(C)cc(SCc2noc(C(=O)NCC3CCCO3)c2C(=O)O)c1 (configuration not stated)	0.9	1.05	6.4	-5.2	-2.1	1.02	.
c1coc(-c2nc(-c3ccco3)c(-c3ccco3)nc2-c2ccco2)c1	0.9	0.991	5.9	0.9	71.2*	0.288	84.2*
COc1ccccc1/C=C1\SC(=S)N(CC(=O)Nc2nnc(C)s2)C1=O	1.1	0.938	-6.0	6.2	-2.5	1.02	.
